Data published in ChEMBL document CHEMBL1123810, “Synthesis and cardiotonic activity of a series of substituted 4-alkyl-2(1H)-quinazolinones” (J Med Chem, 1987).

Key:
[1] = test system: Canis familiaris; assay: Effect on myocardial contractile force (CF) in anesthetized open-chest dogs at 8.75 mg/kg intravenous dose; format: functional, Canis lupus familiaris, Myocardium
Procedure, shortened: (§1)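 Pentobarbital-anesthetized (45 mg/kg i.p.), ventilated mongrel dogs, open chest. MAP came from a femoral artery cannula, HR from a cardiotachometer triggered by the pressure pulse, and CF from a right-ventricle strain gauge. Compound in 10% DMF/saline or as the HCl salt in saline was infused iv in 3–4 stepwise rising doses, each over 5 min. Responses are % change from predrug control at the maximum dose given.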

[2] = test system: Canis familiaris; assay: Effect on arterial blood pressure (MAP) in anesthetized open-chest dogs at 8.75 mg/kg intravenous dose; format: functional, Canis lupus familiaris; procedure, shortened: as §1
[3] = test system: Canis familiaris; assay: Effect that produces a 50% increase in myocardial contractile force (CF) above control in anesthetized open-chest dogs at 8.75 mg/kg intravenous dose; format: functional; details: Canis lupus familiaris, Myocardium
Procedure, shortened: (§2)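 Anesthetized (pentobarbital 45 mg/kg i.p.), artificially respired mongrel dogs with right thoracotomy. Contractile force was read by a strain gauge on the right ventricle. Compound was given in 10% DMF in saline, or as the HCl salt in saline, by femoral vein infusion in 3–4 stepwise increasing doses, each over 5 min. ED50 (mg/kg iv) is the dose giving a 50% CF rise over control, taken from 3–4 point dose–response curves by graphic estimation (n = 1, 2 dogs) or linear regression (n ≥ 3).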

[4] = test system: Canis familiaris; assay: Effect on heart rate (HR) in anesthetized open-chest dogs at 8.75 mg/kg intravenous dose; format: functional, Canis lupus familiaris; procedure, shortened: as §1
[5] = biological target: Phosphodiesterase 3 (Canis familiaris); assay: Inhibitory activity against canine cardiac fraction III cyclic AMP phosphodiesterase (PDE III)
[6] = test system: Canis familiaris; assay: Effect on arterial blood pressure (MAP) in anesthetized open-chest dogs at 1.875 mg/kg intravenous dose; format: functional, Canis lupus familiaris; procedure, shortened: as §1
[7] = test system: Canis familiaris; assay: 50% increase in myocardial contractile force (CF) above control in anesthetized open-chest dogs at 1.875 mg/kg intravenous dose; format: functional; details: Canis lupus familiaris, Myocardium; procedure, shortened: as §2
[8] = test system: Canis familiaris; assay: Effect on heart rate (HR) in anesthetized open-chest dogs at 1.875 mg/kg intravenous dose; format: functional, Canis lupus familiaris; procedure, shortened: as §1
[9] = biological target: Phosphodiesterase 3 (Canis familiaris); assay: Inhibition of canine cardiac fraction III cAMP phosphodiesterase (PDE 3) at 1.875 mg/kg intravenous dose
[10] = test system: Canis familiaris; assay: Effect on myocardial contractile force (CF) in anesthetized open-chest dogs at 1.875 mg/kg intravenous dose; format: functional, Canis lupus familiaris, Myocardium; procedure, shortened: as §1
[11] = test system: Canis familiaris; assay: 50% increase in myocardial contractile force (CF) above control in anesthetized open-chest dogs at 0.875 mg/kg intravenous dose; format: functional; details: Canis lupus familiaris, Myocardium; procedure, shortened: as §2
[12] = test system: Canis familiaris; assay: Effect on arterial blood pressure (MAP) in anesthetized open-chest dogs at 0.875 mg/kg intravenous dose; format: functional, Canis lupus familiaris; procedure, shortened: as §1
[13] = test system: Canis familiaris; assay: Effect on heart rate (HR) in anesthetized open-chest dogs at 0.875 mg/kg intravenous dose; format: functional, Canis lupus familiaris; procedure, shortened: as §1
[14] = test system: Canis familiaris; assay: Effect on myocardial contractile force (CF) in anesthetized open-chest dogs at 0.875 mg/kg intravenous dose; format: functional, Canis lupus familiaris, Myocardium; procedure, shortened: as §1
[15] = biological target: Phosphodiesterase 3 (Canis familiaris); assay: Inhibition of canine cardiac fraction III cAMP phosphodiesterase (PDE 3) at 0.875 mg/kg intravenous dose
[16] = test system: Canis familiaris; assay: 50% increase in myocardial contractile force (CF) above control in anesthetized open-chest dogs at 3.75 mg/kg intravenous dose; format: functional; details: Canis lupus familiaris, Myocardium; procedure, shortened: as §2
[17] = test system: Canis familiaris; assay: Effect on heart rate (HR) in anesthetized open-chest dogs at 3.75 mg/kg intravenous dose; format: functional, Canis lupus familiaris; procedure, shortened: as §1
[18] = test system: Canis familiaris; assay: Effect on myocardial contractile force (CF) in anesthetized open-chest dogs at 3.75 mg/kg intravenous dose; format: functional, Canis lupus familiaris, Myocardium; procedure, shortened: as §1
[19] = test system: Canis familiaris; assay: Effect on arterial blood pressure (MAP) in anesthetized open-chest dogs at 3.75 mg/kg intravenous dose; format: functional, Canis lupus familiaris; procedure, shortened: as §1

Structure (SMILES)	IC50 [5]	Change [1]	Change [2]	ED50 [3]	Change [4]	Change [6]	ED50 [7]	Change [8]	Change [10]	also measured
CCc1nc(O)nc2cc(OC)c(OC)cc12	–	82%	-28%	3.4 mg/kg	13%	–	–	–	–	–
Cc1nc(O)nc2ccccc12	138 µM	93%	-8%	3.45 mg/kg	16%	–	–	–	–	–
Cc1nc(O)nc2ccc(N3CCN(C)CC3)cc12	–	–	–	–	–	0%	> 1.87 mg/kg	6%	10%	IC50 [9]: 300 µM
COc1cc2nc(O)nc(C)c2c(OC)c1OC	–	–	–	–	–	-9%	> 1.87 mg/kg	0%	11%	–
Cc1nc(O)nc2cc(Cl)c(Cl)cc12	–	10%	1%	> 8.75 mg/kg	2%	–	–	–	–	–
Cc1nc(O)nc2ccc3c(c12)OCO3	–	–	–	–	–	-14%	0.69 mg/kg	13%	71%	–
COc1ccc2[nH]c(=O)nc(C)c2c1OC [BEMARINONE]	–	–	–	–	–	–	–	–	–	ED50 [11]: 0.23 mg/kg; Change [12]: -16%; Change [13]: 20%; Change [14]: 114%; IC50 [15]: 17 µM
Cc1nc(O)nc2ccc(Cl)cc12	–	85%	-21%	1.8 mg/kg	33%	–	–	–	–	–
COc1cc2c(C)nc(O)nc2c(OC)c1OC	–	–	–	–	–	-4%	> 1.87 mg/kg	3%	10%	–
Br.Cc1nc(O)nc2ccc(O)c(O)c12	18 µM	39%	8%	> 8.75 mg/kg	0%	–	–	–	–	–
Cc1nc(O)nc2ccc(N(C)C)cc12	38 µM	90%	-23%	1.2 mg/kg	23%	–	–	–	–	–
CCc1nc(O)nc2ccc(OC)c(OC)c12	–	–	–	–	–	9%	0.51 mg/kg	20%	112%	IC50 [9]: 18 µM
COc1ccc2nc(O)ncc2c1OC	–	–	–	–	–	-9%	1.64 mg/kg	10%	101%	–
Nc1cc(-c2ccncc2)c[nH]c1=O [INAMRINONE]	–	–	–	–	–	-10%	0.38 mg/kg	12%	134%	–
COc1ccc2c(c(C)nc(=O)n2C)c1OC	–	–	–	–	–	6%	> 1.87 mg/kg	5%	31%	–
Cc1nc(O)nc2ccc(N3CCCCC3)cc12	–	–	–	–	–	–	–	–	–	ED50 [16]: 1.13 mg/kg; Change [17]: 35%; Change [18]: 116%; Change [19]: -21%
Cc1nc(O)nc2cc3c(cc12)OCO3	–	66%	1%	5.65 mg/kg	10%	–	–	–	–	–
COc1cc2nc(O)nc(Cc3ccccc3)c2cc1OC	–	–	–	–	–	30%	> 1.87 mg/kg	3%	33%	IC50 [9]: 13 µM
COc1ccc2nc(O)nc(C)c2c1	–	–	–	–	–	–	–	–	–	ED50 [16]: 1.32 mg/kg; Change [17]: 18%; Change [18]: 111%; Change [19]: -10%
Cc1nc(O)nc2ccc(N3CCOCC3)cc12	–	–	–	–	–	–	–	–	–	ED50 [11]: 0.7 mg/kg; Change [12]: -10%; Change [13]: 13%; Change [14]: 59%

Further lines, with some results ahead:

IC50 [5]	Structure (SMILES)	Change [1]	Change [2]	ED50 [3]	Change [4]	Change [6]	ED50 [7]	Change [8]	Change [10]	also measured
14 µM	COc1cc2nc(O)nc(-c3ccccc3)c2cc1OC	106%	-25%	4.1 mg/kg	7%	–	–	–	–	–
100 µM	COc1cc2nc(O)nc(C)c2cc1OC	90%	-35%	2.42 mg/kg	19%	–	–	–	–	–
129 µM	COc1ccc(OC)c2c(C)nc(O)nc12	54%	-6%	–	13%	–	–	–	–	–
43 µM	COc1cc2nc(O)nc(C(C)C)c2cc1OC	112%	-27%	1.39 mg/kg	21%	–	–	–	–	–
25 µM	COc1cc(OC)c2c(C)nc(O)nc2c1	97%	-40%	2.08 mg/kg	25%	–	–	–	–	–
22 µM	COc1cc2nc(O)nc(C3CCCC3)c2cc1OC	71%	-19%	> 8.75 mg/kg	11%	–	–	–	–	–
190 µM	COc1cc(OC)c2nc(O)nc(C)c2c1	60%	-6%	7.45 mg/kg	13%	–	–	–	–	–
100 µM	COc1cc2nc(O)nc(C(F)(F)F)c2cc1OC	23%	-15%	> 8.75 mg/kg	0%	–	–	–	–	–
